A number with no mark means an inactive call. Records with an inconclusive call do not appear. Calls of active or inactive are those of the source.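 How the source made its calls, unless noted: active means viability increase at or above a cutoff of the median across tested compounds plus 3 SD (cut at about 8.5% in these data, passing the limit was not always enough); inconclusive means some gains above the cutoff, reason not given; inactive means the rest.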

Test [1] can be described thus: S. cerevisiae growth inhibition in permissive medium (OD615), pilot counter-assay for S. cerevisiae lifespan shortening project, permissive growth control (AID 705;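 active means growth inhibition above 25% in both replicates, a cutoff set 3 SD above the mean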). Particulars: OD615, 24 h, at 10 µM, active compounds read high. The essentials:
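System – S. cerevisiae with engineered DeaD lifespan system · Buffer or medium – SC raffinose/galactose permissive medium · Schedule – cells pre-grown 4 h, then 24 h compound exposure, 30 °C humidified · Technique – culture turbidity as optical density at 615 nm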

The nature of test [2]: S. cerevisiae growth inhibition in restrictive medium, OD615, pilot screen, restrictive growth control, yeast lifespan reduction project (AID 706;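 active means growth inhibition above a set limit, 3 SD over mean compound inhibition, in both replicates, cut at about 43% in these data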;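 further: modified DeaD lifespan yeast strain shifted to restrictive glucose medium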). Particulars: OD615, 48 h, at 10 µM, active compounds read high. The essentials: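 Material: engineered S. cerevisiae DeaD strain / Medium: glucose-based CSMM-D restrictive medium / Compound: single dose of 10 µM compound final, 0.25% DMSO / Timing: 4 h pre-incubation, 48 h exposure at 30 °C / Technique: OD615 absorbance reading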

The nature of test [3]: doxorubicin toxicity protection in MRP-1 cells – H69AR cells, CellTiter-Glo, duplicate, MRP-1 activator project, pilot screen (AID 807).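 Further: compound pretreatment 18-22 h then 72 h combined with doxorubicin; 0% = doxorubicin alone and 100% = vehicle without doxorubicin.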 Particulars: H69AR viability with doxorubicin, CellTiter-Glo luminescence; at 10 µM; active compounds read high.
Test [4] is described as follows: viability of HCT116 without oncogenic beta-catenin – human colon tumor cells, pilot screen (AID 823;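 active means cell viability at or below a set limit in both duplicate runs, the limit being the all-compound median minus 4 SD, cut at about 23% in these data, passing the limit was not always enough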;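 further: 0% = wells killed by 20 µM Hyamine and 100% = untreated DMSO cell wells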). The settings on record: HCT116 beta-catenin knockout viability, CellTiter-Glo, 60 h; at 10 µM; active compounds read low.
Test [5] can be described thus: viability of PTEN-null HCT116 cells – cell-based, HCT116 clonal line, CellTiter-Glo, pilot screen (AID 824;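 active means viability at or below 27.92% in each of two runs, the all-compound median minus 4 SD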;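 further: 0% = 20 µM Hyamine control and 100% = vehicle cell control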). Particulars: HCT116 PTEN-deleted viability, 60 h, at 10 µM, active compounds read low. In general terms: ATP-based viability assays read luminescence as a measure of living cells.
The nature of test [6]: RAM pathway blockade in budding yeast – dse1pr::URA3 reporter, 5-FOA selection, pilot screen (AID 869;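 active means inhibition over a set limit, the all-compound mean plus 3 SD, in both replicate runs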;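 further: 0% = DMSO wells with no growth and 100% = 10 µM 1-NA-PP1 with full growth; RAM network block rescues cells from 5-FOA so hits raise OD615 growth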). The settings on record: S. cerevisiae dse1pr::URA3 5-FOA growth, OD615, 2 d; at 10 µM; active compounds read high; strain carries analog-sensitive mutant Cbk1 kinase.
Test [7] is described as follows: RAM signaling pathway blockade in yeast – S. cerevisiae, Pdr1DBD-CYC8 efflux-inhibited sensitized strain, primary screen (AID 1298;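 active means RAM network inhibition above 8.4% in each of two replicates, 3 SD over the compound average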;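 further: 0% = DMSO untreated cells without growth and 100% = 10 µM 1-NA-PP1 full growth; higher means more yeast growth rescued from 5-FOA killing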). The settings on record: S. cerevisiae cbk1-as DSE1-URA3 strain, 5-FOA growth OD615, 2 d; at 50 µM; active compounds read high.

What is called viability is a read-out of living cells in per cent, often relative to untreated cells. A word on the inhibition: it is the relative decrease from the control value, in per cent. As for `Cn1c(=O)c2c(nc(CN3CCN(C(=O)c4ccco4)CC3)n2Cc2ccccc2F)n(C)c1=O`, the growth inhibition in test [1] was -1.06%; in test [2], -6.51%. Also, the viability increase in test [3] is -4.26%. For the same compound, the results for the viability in test [4] and in test [5] were 101% and 89.8%, respectively. The inhibition in test [6] was 2.1%. The RAM network inhibition in test [7] was 3.22%.

For `CCOC(=O)c1sc(NC(=O)c2cccnc2)nc1C`, the values for the growth inhibition in test [1] and in test [2] were -7.2% and -2%, respectively. Moreover, the viability increase in test [3] was -3.19%. Further, the values for the viability in test [4] and in test [5] were 102% and 97.7%, respectively. In addition, in test [6], the inhibition is 1.7%. Besides, the RAM network inhibition in test [7] is 1.1%.

Take `O=c1[nH]c2c(s1)C=Nc1ccccc1N2`: the growth inhibition is -5.34% in test [1] and 3.4% in test [2]. Also, the viability increase in test [3] was -2.29%. In addition, the viability is 89.9% in test [4] and 91.6% in test [5]. The inhibition in test [6] was 1.6%. Besides, in test [7], the RAM network inhibition is 0.32%.

On to `CCN=C1SC(CC(=O)NC(N)=O)C(=O)N1CC` (stereo unspecified), for which the growth inhibition is -12.5% in test [1] and -17.8% in test [2]. Moreover, the viability increase in test [3] is 0.51%. In addition, the viability in test [4] and in test [5] was 101% each time. Further, the inhibition in test [6] was 1.3%. In addition, in test [7], the RAM network inhibition is 1.66%.

Regarding `CC(=O)Oc1c2occc2cc2ccc(=O)oc12`, the growth inhibition in test [1] is -10.4%; in test [2], -1.74%. The viability increase in test [3] was -2.14%. The viability was 92.7% in test [4] and 90.5% in test [5]. In test [6], the inhibition is 0.425%. The RAM network inhibition in test [7] was -1.95%.

For the compound `Cc1ccc(-n2ncc3c(=O)[nH]c(SCC(=O)N4CCC(C)CC4)nc32)cc1C`, the growth inhibition in test [1] is -0.265%; in test [2] it was -3.58%. Further, the viability increase in test [3] is -5.08%. Besides, the viability is 89% in test [4] and 85.3% in test [5]. Besides, the inhibition in test [6] was 1.89%. Further, the RAM network inhibition in test [7] was 2.86%.

For `CCCNC(=O)Cc1cc(=O)[nH]c(=O)[nH]1`, the growth inhibition in test [1] was -14.4%; in test [2], -17.8%. Also, the viability increase in test [3] was 0.56%. The viability in test [4] is 105%; in test [5], 101%. Also, the inhibition in test [6] was 1.33%. The RAM network inhibition in test [7] is 1.73%.

As for `CCOC(=O)C1=C(C)NC2=C(C(=O)CCC2)C1c1cc(OC)ccc1OC` (stereo unspecified), the growth inhibition in test [1] is -10.6%; in test [2], -12.8%. For the same compound, the viability increase in test [3] was -1.47%. Also, the viability in test [4] was 94.1%; in test [5] it was 96.3%. Besides, the inhibition in test [6] is 1.73%. In addition, in test [7], the RAM network inhibition was 7.52%.

With `COC(=O)c1cc(NC(=O)c2nccnc2C(=O)O)cc(C(=O)OC)c1`, the growth inhibition in test [1] is -10.9%; in test [2], 3.16%. The viability increase in test [3] is -1.21%. Further, the viability in test [4] is 90.4%; in test [5], 98%. Also, the inhibition in test [6] is -0.12%. The RAM network inhibition in test [7] is -1.46%.

Regarding `Cn1c(C(=O)NCCCN2CCN(c3cccc(Cl)c3)CC2)cc2c(=O)n(C)c3ccccc3c21`, the growth inhibition in test [1] was -2.52%; in test [2], -0.835%. Further, in test [3], the viability increase was -2.92%. Besides, the viability is 59.9% in test [4] and 59% in test [5]. In addition, the inhibition in test [6] was -0.02%. Moreover, the RAM network inhibition in test [7] is 7.94%.

Regarding `Cn1cnnc1SCc1ccc(C#N)cc1Cl`, the growth inhibition in test [1] is -9.5%; in test [2], -15.1%. Moreover, in test [3], the viability increase was 0.63%. In addition, the viability in test [4] is 99.7%; in test [5], 97.8%. For the same compound, the inhibition in test [6] was 0.175%. The RAM network inhibition in test [7] was 4.52%.

As for `O=c1c2ccccc2c2ccccc2c(=O)n1CC1CCCO1` (stereo unspecified), the growth inhibition is 2.77% in test [1] and 0.685% in test [2]. Further, the viability increase in test [3] is -2.2%. The viability in test [4] was 101%; in test [5], 89.6%. Also, the inhibition in test [6] is 0.305%. The RAM network inhibition in test [7] is 12.7%.

On to `COc1cc(S(=O)(=O)NCc2ccc3c(c2)OCO3)ccc1Cl`, for which the results for the growth inhibition in test [1] and in test [2] were -10.5% and -15.1%, respectively. The viability increase in test [3] was -2.38%. The viability in test [4] was 97.3%; in test [5], 95.5%. Further, the inhibition in test [6] is 1.69%. The RAM network inhibition in test [7] was 0.82%.

With `CN(Cc1ccccc1)C(=O)c1ccc2c(c1)OCCO2`, the growth inhibition was -14.5% in test [1] and -4.09% in test [2]. Also, in test [3], the viability increase is -0.29%. The viability in test [4] was 89.5%; in test [5], 94.6%. In addition, in test [6], the inhibition is 1.48%. Also, the RAM network inhibition in test [7] is 3.49%.

`O=C(CSc1nccn1-c1ccc(Cl)cc1)NCc1ccc2c(c1)OCO2`: the growth inhibition in test [1] is -14.6%; in test [2], -8.19%. Also, the viability increase in test [3] was -0.8%. In addition, the values for the viability in test [4] and in test [5] were 96.3% and 89.5%, respectively. Further, the inhibition in test [6] was 1.3%. Besides, the RAM network inhibition in test [7] is 2.26%.

In the case of `CCN(CC)S(=O)(=O)c1cccc(-c2nnc(SCc3nnc(-c4cccs4)o3)n2N)c1`, the figures for the growth inhibition in test [1] and in test [2] were 5.53% and 46.4% (active), respectively. In test [3], the viability increase is 0.28%. For the same compound, the viability was 86.5% in test [4] and 92.5% in test [5]. For the same compound, the inhibition in test [6] was 1.85%. Also, the RAM network inhibition in test [7] is 3.12%.

Turning to `Cc1ccc(F)c(NC(=O)C2CCCCC2C(=O)O)c1` (stereo unspecified), the growth inhibition is 1.12% in test [1] and -20.6% in test [2]. Also, the viability increase in test [3] is -2.22%. The viability is 90.7% in test [4] and 94% in test [5]. Besides, in test [6], the inhibition was 0.145%. Further, the RAM network inhibition in test [7] is 2.88%.

As to `CCOC(=O)N1CCC(NC(=O)C2CCCCN2S(=O)(=O)c2ccc(F)cc2)CC1` (stereo unspecified), the results for the growth inhibition in test [1] and in test [2] were -12.5% and -1.21%, respectively. Further, the viability increase in test [3] is -3.71%. Moreover, the viability in test [4] is 94%; in test [5], 89.6%. In addition, in test [6], the inhibition is 0.405%. Moreover, the RAM network inhibition in test [7] is -0.16%.

For the origin of these results see PubChem BioAssay.
